This note sets out measurements from ChEMBL document CHEMBL1133934, “Metabolic stabilization of benzylidene ketal M(2) muscarinic receptor antagonists via halonaphthoic acid substitution” (Bioorg Med Chem Lett, 2001).

The Ki is the dissociation constant of the complex between target and ligand, obtained from inhibition or displacement. Low values mean higher affinity, high ones lower affinity. In general, AUC refers to the area under the concentration-time curve, a measure of exposure. A low value points to less exposure.

Data set [1] has as its system Rattus norvegicus. As to the kind of experiment: Percent of Acetylcholine (ACh) released above baseline in rat striatum at the dose of 10 mg/kg p.o. (0-2h). It is filed as functional. Conditions: route oral. An outline of the steps: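 Rats dosed orally at 10 mg/kg in 20% HPβCD; microdialysis of striatum measuring ACh release over the 2 h experiment. Stimulation judged against pre-injection baseline, significance p < 0.05 by Duncan's multiple range statistic.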

Data set [2] deals with T1, Muscarinic acetylcholine receptor M2 (Homo sapiens, UniProt P08172).
T1 sequence (P08172 whole entry): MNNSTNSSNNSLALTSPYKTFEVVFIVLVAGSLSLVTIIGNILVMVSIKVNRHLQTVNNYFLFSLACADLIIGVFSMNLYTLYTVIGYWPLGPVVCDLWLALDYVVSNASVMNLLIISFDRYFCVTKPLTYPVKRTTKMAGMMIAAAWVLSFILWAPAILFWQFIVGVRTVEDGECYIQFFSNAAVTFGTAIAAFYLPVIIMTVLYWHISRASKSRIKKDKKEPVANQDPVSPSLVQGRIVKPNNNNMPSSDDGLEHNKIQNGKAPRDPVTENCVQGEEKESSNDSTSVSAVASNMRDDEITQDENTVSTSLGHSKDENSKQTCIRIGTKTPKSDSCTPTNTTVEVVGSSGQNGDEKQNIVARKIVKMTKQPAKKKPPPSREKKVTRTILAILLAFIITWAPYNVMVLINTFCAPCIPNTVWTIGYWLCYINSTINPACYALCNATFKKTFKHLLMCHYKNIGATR
As to the kind of experiment: Antagonistic activity against Muscarinic acetylcholine receptor M2. It is filed as functional. An outline of the steps:
(§1)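 Muscarinic receptor binding by a method described elsewhere; values are the mean of duplicates (SEM < 15%), each determination performed at least twice. Selectivity expressed as the ratio of M1 or M3 to M2 binding.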

The target of data set [3] is T1, Muscarinic acetylcholine receptor M2. In words: Antagonistic activity against muscarinic acetylcholine receptor M2. The class given is functional. Summed up:
as §1

Data set [4] is described as follows: Pharmacokinetic property at the dose of 10 mg/kg (20% HPbetaCD) concentration in rat (0 to 6 hr) p.o. Conditions: in vivo, po.
Data set [5] concerns the target Muscarinic acetylcholine receptors; M2 & M3 (Homo sapiens) (UniProt P20309+P08172). In words: Selectivity ratio of M3 muscarinic receptor to that of M2 muscarinic receptor. It is filed as protein assay. An outline of the steps: as §1
For data set [6], the target named is Muscarinic acetylcholine receptors; M1 & M2 (Homo sapiens) (UniProt P11229+P08172). In words: Selectivity ratio of M1 muscarinic receptor to that of M2 muscarinic receptor. It is filed as protein assay. An outline of the steps: as §1
Sequence of Muscarinic acetylcholine receptors; M1 & M2 (Homo sapiens) (P11229 whole entry, looked up, one chain of several): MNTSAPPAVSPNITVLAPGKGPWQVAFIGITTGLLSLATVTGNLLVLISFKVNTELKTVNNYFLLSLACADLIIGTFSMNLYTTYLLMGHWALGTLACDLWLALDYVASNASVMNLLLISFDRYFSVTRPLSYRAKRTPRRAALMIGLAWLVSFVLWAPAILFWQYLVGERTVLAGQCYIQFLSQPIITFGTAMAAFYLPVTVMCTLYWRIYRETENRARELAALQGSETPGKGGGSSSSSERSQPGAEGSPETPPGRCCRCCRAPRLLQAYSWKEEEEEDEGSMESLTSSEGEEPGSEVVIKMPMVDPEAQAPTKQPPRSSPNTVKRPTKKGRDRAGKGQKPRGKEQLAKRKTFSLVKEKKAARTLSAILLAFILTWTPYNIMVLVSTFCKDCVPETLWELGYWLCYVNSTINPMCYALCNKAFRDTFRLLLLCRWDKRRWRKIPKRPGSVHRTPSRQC

Sequence of Muscarinic acetylcholine receptors; M2 & M3 (Homo sapiens) (P20309 whole entry, looked up, one chain of several): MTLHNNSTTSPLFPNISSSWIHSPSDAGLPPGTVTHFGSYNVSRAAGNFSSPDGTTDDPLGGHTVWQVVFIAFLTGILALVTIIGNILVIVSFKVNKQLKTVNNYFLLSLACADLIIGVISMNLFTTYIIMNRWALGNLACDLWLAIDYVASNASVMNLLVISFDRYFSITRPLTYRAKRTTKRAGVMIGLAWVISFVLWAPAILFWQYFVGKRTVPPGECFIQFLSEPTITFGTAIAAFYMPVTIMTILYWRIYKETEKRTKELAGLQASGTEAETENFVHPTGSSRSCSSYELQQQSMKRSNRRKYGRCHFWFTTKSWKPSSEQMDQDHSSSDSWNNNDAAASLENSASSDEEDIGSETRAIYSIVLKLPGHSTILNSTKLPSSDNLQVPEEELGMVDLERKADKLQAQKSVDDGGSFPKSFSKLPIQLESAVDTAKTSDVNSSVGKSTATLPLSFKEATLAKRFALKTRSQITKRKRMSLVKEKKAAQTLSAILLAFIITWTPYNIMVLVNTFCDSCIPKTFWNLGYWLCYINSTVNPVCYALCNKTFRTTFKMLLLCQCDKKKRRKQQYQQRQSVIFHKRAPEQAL

As to `COc1ccc(S(=O)(=O)c2ccc(C3(C4CCN(C5CCN(C(=O)c6cccc7c(F)ccc(F)c67)CC5)CC4)OCCO3)cc2)cc1`, the MD in data set [1] was found to be 120%. The Ki in data set [2] came to 0.29 nM.
The compound `COc1ccc(S(=O)(=O)c2ccc(C3(C4CCN(C5CCN(C(=O)c6cccc7cc(Cl)ccc67)CC5)CC4)OCCO3)cc2)cc1` had a Ki in data set [3] of 1.4 nM.
For the compound `COc1ccc(S(=O)(=O)c2ccc(C3(C4CCN(C5CCN(C(=O)c6cccc7c(F)cc(F)cc67)CC5)CC4)OCCO3)cc2)cc1`, the MD in data set [1] is given as 133%. In data set [4], this compound showed an AUC at 6 h of 367 ng·h/mL. This compound also returned a Ki in data set [2] of 0.23 nM.
For `COc1ccc(S(=O)(=O)c2ccc(C3(C4CCN(C5CCN(C(=O)c6cccc7ccc(F)cc67)CC5)CC4)OCCO3)cc2)cc1`, affinity in data set [3] was put at a Ki of 1.2 nM.
Same read-out and setting: for `COc1ccc(S(=O)(=O)c2ccc(C3(C4CCN(C5CCN(C(=O)c6cccc7ccccc67)CC5)CC4)OCCO3)cc2)cc1` the value was 0.14 nM.
Turning to `CCCS(=O)(=O)N1CCC(N2CCC(C3(c4ccc(S(=O)(=O)c5ccc6c(c5)OCO6)cc4)OCCO3)CC2)CC1`, the Selectivity ratio in data set [5] came out at 93; in data set [6] it was 102.
Take `COc1ccc(S(=O)(=O)c2ccc(C3(C4CCN(C5CCN(C(=O)c6cccc7c(F)cccc67)CC5)CC4)OCCO3)cc2)cc1`: the MD in data set [1] is on record as 140%. In data set [4], this compound displayed an AUC at 6 h of 130 ng·h/mL. Besides, in data set [3], the Ki came to 0.2 nM.
`COc1ccc(S(=O)(=O)c2ccc(C3(C4CCN(C5CCN(C(=O)c6cccc7cccc(F)c67)CC5)CC4)OCCO3)cc2)cc1` came in with a Ki in data set [2] of 0.99 nM.
Consider `COc1ccc(S(=O)(=O)c2ccc(C3(C4CCN(C5CCN(C(=O)c6cccc7c(Br)cccc67)CC5)CC4)OCCO3)cc2)cc1`, for which the MD in data set [1] turned out to be 125%. The compound also had an AUC at 6 h in data set [4] of 702 ng·h/mL. Moreover, the Ki in data set [3] was 0.51 nM.
Regarding `COc1ccc(S(=O)(=O)c2ccc(C3(C4CCN(C5CCN(C(=O)c6cccc7cc(F)ccc67)CC5)CC4)OCCO3)cc2)cc1`, the affinity in data set [3] corresponds to a Ki of 0.81 nM.
Turning to `CCCS(=O)(=O)N1CCC(N2CCC(C3(c4ccc(S(=O)(=O)c5ccc(OC)cc5)cc4)OCCO3)CC2)CC1`, the Selectivity ratio in data set [5] came out at 25.3; in data set [6], 18.3. In data set [2], this compound returned a Ki of 33.3 nM.
Regarding `COc1ccc(S(=O)(=O)c2ccc(C3(C4CCN(C5CCN(C(=O)c6ccc(F)c7ccccc67)CC5)CC4)OCCO3)cc2)cc1`, the MD in data set [1] stood at 180%. Further, in data set [3], affinity was put at a Ki of 0.51 nM.
